Source: ChEMBL document CHEMBL1212904, “Discovery of pyrrole-indoline-2-ones as Aurora kinase inhibitors with a different inhibition profile” (J Med Chem, 2010)
The source made the active and inactive calls. No cut-off for these calls is given here.

How the values were obtained:
[1] = biological target: Muscle, skeletal receptor tyrosine-protein kinase (Homo sapiens) (UniProt O15146); test: Inhibition of MUSK at 1 uM by KINOMEscan binding assay
[2] = biological target: Epithelial discoidin domain-containing receptor 1 (Homo sapiens) (UniProt Q08345); test: Inhibition of DDR1 at 1 uM by KINOMEscan binding assay
HCT-116 [3] = test: Antiproliferative activity against human HCT116 cells after 72 hrs by [3H]thymidine incorporation assay; format: functional, cell-based
[4] = biological target: Macrophage colony-stimulating factor 1 receptor (Homo sapiens, UniProt P07333); conditions: 1 uM
[5] = biological target: Epidermal growth factor receptor (Homo sapiens) (UniProt P00533); test: Inhibition of EGFR at 1 uM by radiometric method
[6] = biological target: Mitogen-activated protein kinase kinase kinase kinase 3 (Homo sapiens) (UniProt Q8IVH8); test: Inhibition of MAP4K3 at 1 uM by KINOMEscan binding assay
[7] = biological target: Insulin-like growth factor 1 receptor (Homo sapiens) (UniProt P08069); test: Inhibition of IGF1R at 1 uM by radiometric method
[8] = biological target: T1, Aurora kinase A (Homo sapiens) (UniProt O14965); test: Inhibition of aurora A in human HCT116 cells assessed as reduction of phosphorylated histone H3 at ser10 level measured at 1.25 to 40 uM after 3 hrs by Western blot analysis; format: cell-based; conditions: HCT-116
T1 sequence (whole entry): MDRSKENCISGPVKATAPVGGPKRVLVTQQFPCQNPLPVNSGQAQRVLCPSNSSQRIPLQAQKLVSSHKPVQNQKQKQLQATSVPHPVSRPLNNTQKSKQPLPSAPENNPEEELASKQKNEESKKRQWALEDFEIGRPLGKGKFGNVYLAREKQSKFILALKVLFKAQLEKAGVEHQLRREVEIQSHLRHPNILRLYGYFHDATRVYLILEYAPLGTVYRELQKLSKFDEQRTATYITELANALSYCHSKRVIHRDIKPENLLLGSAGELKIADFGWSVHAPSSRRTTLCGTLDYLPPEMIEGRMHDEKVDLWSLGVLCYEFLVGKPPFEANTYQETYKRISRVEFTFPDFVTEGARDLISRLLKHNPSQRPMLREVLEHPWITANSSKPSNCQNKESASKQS
Summary of the method: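 HCT-116 cells were synchronized at G2/M with 200 ng/mL nocodazole for 17 h, then given inhibitor for a further 3.0 h. Cells were PBS-washed, boiled in 2× SDS sample buffer, and run on SDS-PAGE with immunoblotting. Rabbit antibodies detected pT288 Aurora A, total Aurora A, pS10 histone H3 and total H3; β-actin served as loading control.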

[9] = Inhibition of CHK2 at 1 uM by radiometric method
[10] = biological target: Glycogen synthase kinase-3 beta (Homo sapiens) (UniProt P49841); test: Inhibition of GSK3B at 1 uM by radiometric method
[11] = biological target: Fibroblast growth factor receptor 1 (Homo sapiens) (UniProt P11362); test: Inhibition of FGFR1 at 1 uM by radiometric method
[12] = test system: Serine/threonine-protein kinase B-raf (Homo sapiens), P15056 [V600E]; test: Inhibition of b-Raf V600E mutant at 1 uM by radiometric method
[13] = biological target: Tyrosine-protein kinase JAK2 (Homo sapiens) (UniProt O60674); test: Inhibition of JAK2 at 1 uM by radiometric method
[14] = biological target: Mast/stem cell growth factor receptor Kit (Homo sapiens, UniProt P10721); test: Inhibition of c-Kit by radiometric method
[15] = biological target: RAC-alpha serine/threonine-protein kinase (Homo sapiens) (UniProt P31749); test: Inhibition of AKT1 at 1 uM by radiometric method
[16] = biological target: Tyrosine-protein kinase ABL1 (Homo sapiens) (UniProt P00519); test: Inhibition of ABL1 at 1 uM by radiometric method
[17] = biological target: Serine/threonine-protein kinase 10 (Homo sapiens) (UniProt O94804); test: Inhibition of LOK at 1 uM by KINOMEscan binding assay
[18] = biological target: Tyrosine-protein kinase Lck (Homo sapiens) (UniProt P06239); test: Inhibition of LCK at 1 uM by KINOMEscan binding assay
HCT-116 [19] = test: Cell cycle arrest in human HCT116 cells assessed as increase of tetraploid 4N DNA at 4 uM after 24 hrs by flow cytometry; format: functional, cell-based
Summary of the method: (§1)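 HCT-116 cells exposed to 4 μM for 24 h, then trypsinized, PBS-washed, fixed in ice-cold 70% ethanol at -20 °C overnight. Cells were washed twice in PBS and stained 30 min in PBS with 2 μg/mL RNase A and 5 μg/mL propidium iodide. DNA content was read by flow cytometry to score 4 N and ≥8 N populations.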

Aurora kinase B = Aurora kinase B (Homo sapiens, UniProt Q96GD4); test: Inhibition of recombinant aurora B
Aurora kinase A = biological target: T2, Aurora kinase A (Homo sapiens, UniProt O14965); test: Inhibition of recombinant aurora A
T2 sequence (O14965 whole entry): T1 sequence (whole entry)

[20] = biological target: Vascular endothelial growth factor receptor 2 (Homo sapiens, UniProt P35968); test: Inhibition of VEGFR2 by radiometric method
HeLa = test: Antiproliferative activity against human HeLa cells after 72 hrs by cell titer 96 assay; format: functional, cell-based
[21] = biological target: Receptor-type tyrosine-protein kinase FLT3 (Homo sapiens, UniProt P36888); test: Inhibition of FLT3 by radiometric method
HCT-116 [22] = test: Cell cycle arrest in human HCT116 cells assessed as increase of multinucleated octoploid 8 N DNA at 4 uM after 24 hrs by flow cytometry; format: functional, cell-based
Summary of the method: as §1

Sequence of Muscle, skeletal receptor tyrosine-protein kinase (Homo sapiens) (O15146 whole entry, the tested form may be a part): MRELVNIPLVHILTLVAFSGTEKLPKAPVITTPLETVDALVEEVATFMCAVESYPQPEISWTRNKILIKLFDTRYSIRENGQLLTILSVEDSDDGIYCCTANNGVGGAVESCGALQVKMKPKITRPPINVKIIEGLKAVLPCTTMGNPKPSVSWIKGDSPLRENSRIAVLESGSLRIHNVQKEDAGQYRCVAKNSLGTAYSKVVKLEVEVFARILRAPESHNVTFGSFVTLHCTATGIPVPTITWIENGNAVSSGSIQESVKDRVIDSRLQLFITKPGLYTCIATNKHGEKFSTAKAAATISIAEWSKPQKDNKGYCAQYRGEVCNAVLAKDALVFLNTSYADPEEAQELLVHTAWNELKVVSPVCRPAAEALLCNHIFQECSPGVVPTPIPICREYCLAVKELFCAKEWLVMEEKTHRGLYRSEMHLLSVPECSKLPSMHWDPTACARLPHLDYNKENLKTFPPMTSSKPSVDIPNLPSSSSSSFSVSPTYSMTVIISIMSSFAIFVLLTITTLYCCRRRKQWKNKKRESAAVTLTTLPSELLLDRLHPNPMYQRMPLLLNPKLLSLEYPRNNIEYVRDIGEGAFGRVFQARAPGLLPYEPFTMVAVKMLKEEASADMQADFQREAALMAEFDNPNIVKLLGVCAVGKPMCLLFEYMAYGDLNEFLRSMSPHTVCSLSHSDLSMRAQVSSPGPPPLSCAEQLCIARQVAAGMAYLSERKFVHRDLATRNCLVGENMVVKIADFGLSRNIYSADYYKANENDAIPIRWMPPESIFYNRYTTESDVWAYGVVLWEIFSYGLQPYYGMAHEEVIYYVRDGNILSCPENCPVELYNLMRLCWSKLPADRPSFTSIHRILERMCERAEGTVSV
Sequence of Tyrosine-protein kinase Lck (Homo sapiens) (P06239 2-509 limits assumed): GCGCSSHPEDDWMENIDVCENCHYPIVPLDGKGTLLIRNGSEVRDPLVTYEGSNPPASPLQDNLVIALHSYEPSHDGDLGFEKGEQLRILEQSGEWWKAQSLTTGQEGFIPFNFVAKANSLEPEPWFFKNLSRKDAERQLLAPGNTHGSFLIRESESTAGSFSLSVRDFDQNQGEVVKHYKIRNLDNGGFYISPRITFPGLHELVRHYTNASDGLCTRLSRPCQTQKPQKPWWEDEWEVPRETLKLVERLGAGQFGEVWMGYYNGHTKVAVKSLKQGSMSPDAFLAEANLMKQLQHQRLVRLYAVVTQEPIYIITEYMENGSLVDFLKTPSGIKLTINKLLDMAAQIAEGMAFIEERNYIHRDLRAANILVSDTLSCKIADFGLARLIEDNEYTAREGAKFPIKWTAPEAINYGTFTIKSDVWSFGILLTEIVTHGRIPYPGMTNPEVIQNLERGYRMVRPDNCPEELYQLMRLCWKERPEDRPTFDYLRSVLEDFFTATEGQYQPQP
Sequence of Mast/stem cell growth factor receptor Kit (P10721 whole entry): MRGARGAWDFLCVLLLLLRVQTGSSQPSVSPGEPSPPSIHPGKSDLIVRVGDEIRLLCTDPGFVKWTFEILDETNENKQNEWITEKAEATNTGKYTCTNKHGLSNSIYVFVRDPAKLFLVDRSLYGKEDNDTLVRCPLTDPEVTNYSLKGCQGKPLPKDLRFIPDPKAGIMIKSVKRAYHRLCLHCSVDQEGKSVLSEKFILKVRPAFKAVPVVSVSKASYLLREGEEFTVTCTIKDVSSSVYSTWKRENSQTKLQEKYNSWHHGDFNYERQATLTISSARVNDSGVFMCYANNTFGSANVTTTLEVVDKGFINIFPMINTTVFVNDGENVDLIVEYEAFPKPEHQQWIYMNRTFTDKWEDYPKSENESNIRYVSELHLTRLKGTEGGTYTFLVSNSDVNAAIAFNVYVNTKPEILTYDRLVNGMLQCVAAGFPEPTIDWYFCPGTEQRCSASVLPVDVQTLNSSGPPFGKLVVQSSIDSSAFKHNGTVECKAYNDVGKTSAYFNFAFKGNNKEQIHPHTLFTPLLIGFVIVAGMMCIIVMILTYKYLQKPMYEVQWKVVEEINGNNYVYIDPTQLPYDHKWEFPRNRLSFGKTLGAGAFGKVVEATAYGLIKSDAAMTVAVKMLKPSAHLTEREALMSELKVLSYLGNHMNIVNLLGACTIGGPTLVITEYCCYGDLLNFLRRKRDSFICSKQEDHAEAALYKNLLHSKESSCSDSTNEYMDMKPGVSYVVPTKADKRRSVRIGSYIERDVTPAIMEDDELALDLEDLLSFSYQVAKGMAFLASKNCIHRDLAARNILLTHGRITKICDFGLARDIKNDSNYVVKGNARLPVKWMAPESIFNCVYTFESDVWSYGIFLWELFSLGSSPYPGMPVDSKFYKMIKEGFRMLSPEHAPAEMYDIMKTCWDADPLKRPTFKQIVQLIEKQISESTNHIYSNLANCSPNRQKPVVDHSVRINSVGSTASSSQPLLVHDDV
Sequence of Serine/threonine-protein kinase B-raf (Homo sapiens), P15056 [V600E] (P15056 whole entry V600E): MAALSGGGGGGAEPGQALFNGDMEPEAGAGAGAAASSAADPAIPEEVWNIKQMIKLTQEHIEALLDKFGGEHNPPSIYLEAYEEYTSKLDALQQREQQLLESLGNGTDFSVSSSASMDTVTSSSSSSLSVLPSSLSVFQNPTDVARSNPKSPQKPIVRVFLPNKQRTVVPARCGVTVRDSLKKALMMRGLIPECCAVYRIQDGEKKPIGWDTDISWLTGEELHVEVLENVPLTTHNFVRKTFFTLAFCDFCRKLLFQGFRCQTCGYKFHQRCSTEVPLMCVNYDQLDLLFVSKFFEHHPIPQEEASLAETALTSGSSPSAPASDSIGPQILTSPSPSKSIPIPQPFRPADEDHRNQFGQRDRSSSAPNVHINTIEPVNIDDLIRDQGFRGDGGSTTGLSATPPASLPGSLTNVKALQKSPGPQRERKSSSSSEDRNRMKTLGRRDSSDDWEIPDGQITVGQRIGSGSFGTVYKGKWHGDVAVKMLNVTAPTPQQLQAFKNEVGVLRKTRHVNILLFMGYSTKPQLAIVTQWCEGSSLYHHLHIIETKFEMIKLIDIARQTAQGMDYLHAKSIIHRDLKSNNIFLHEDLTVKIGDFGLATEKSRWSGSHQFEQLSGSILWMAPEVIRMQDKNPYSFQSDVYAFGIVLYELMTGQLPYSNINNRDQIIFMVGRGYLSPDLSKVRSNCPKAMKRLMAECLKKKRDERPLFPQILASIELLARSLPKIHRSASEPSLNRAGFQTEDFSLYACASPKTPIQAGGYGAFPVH
Sequence of Insulin-like growth factor 1 receptor (Homo sapiens) (P08069 31-736 limits assumed): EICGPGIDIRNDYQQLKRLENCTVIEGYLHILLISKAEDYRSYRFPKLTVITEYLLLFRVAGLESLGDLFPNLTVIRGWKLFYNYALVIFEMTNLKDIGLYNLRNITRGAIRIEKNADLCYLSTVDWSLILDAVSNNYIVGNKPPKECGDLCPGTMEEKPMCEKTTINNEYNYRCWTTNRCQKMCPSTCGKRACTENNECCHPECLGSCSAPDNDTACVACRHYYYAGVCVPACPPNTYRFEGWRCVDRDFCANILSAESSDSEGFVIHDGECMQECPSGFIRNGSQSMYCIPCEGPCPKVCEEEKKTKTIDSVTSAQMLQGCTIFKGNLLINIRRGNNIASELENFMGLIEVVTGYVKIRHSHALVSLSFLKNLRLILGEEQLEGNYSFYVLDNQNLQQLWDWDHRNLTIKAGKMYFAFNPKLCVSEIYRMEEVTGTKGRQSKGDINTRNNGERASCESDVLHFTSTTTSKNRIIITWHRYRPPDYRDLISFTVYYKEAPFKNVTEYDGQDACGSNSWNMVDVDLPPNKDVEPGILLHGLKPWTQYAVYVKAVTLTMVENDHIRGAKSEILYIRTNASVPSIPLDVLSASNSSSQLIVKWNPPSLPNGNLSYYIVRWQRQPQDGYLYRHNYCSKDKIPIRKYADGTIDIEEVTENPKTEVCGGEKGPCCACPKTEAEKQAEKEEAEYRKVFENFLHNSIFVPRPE
Sequence of Insulin-like growth factor 1 receptor (Homo sapiens) (P08069 741-1367 limits assumed): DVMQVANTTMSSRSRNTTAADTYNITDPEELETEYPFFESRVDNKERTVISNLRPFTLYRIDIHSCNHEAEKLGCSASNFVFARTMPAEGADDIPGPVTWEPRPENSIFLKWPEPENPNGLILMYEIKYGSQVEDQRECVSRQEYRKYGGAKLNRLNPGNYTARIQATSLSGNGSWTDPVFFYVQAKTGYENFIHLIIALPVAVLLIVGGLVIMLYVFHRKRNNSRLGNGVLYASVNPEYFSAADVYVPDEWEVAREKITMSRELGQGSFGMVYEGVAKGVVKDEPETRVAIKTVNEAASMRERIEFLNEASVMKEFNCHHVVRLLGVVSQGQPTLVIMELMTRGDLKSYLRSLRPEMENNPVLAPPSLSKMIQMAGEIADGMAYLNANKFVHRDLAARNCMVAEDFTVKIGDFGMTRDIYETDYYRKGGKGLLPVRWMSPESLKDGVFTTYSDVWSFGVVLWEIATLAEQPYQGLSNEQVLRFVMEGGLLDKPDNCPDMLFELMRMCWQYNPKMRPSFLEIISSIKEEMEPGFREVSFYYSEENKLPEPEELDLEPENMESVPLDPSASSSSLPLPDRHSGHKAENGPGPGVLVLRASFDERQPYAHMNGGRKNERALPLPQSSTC
Sequence of RAC-alpha serine/threonine-protein kinase (Homo sapiens) (P31749 whole entry): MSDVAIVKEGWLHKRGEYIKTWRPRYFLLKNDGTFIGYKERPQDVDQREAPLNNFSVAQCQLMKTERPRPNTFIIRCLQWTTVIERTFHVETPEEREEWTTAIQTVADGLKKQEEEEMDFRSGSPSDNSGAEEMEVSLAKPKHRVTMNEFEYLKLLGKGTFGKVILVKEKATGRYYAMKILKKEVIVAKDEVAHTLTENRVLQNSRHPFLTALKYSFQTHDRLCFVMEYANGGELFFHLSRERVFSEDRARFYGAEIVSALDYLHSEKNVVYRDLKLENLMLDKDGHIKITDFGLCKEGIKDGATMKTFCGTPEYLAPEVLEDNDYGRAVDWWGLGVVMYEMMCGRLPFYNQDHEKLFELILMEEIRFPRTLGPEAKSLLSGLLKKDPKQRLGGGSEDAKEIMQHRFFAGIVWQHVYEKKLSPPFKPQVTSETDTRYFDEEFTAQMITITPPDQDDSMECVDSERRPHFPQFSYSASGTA

residual activity [1] | residual activity [2] | inhibition [4] | inhibition [5] | residual activity [6] | inhibition [7] | inhibition [8] | inhibition [9] | inhibition [10] | inhibition [11] | inhibition [12] | inhibition [13] | IC50 [14] | inhibition [15] | residual activity [17] | residual activity [18] | SMILES | also measured
< 10% | < 10% | 34% | 5% | < 10% | 24% | Active | 17% | 47% | 77% | 3% | 30% | > 1000 nM | 11% | < 10% | < 10% | CCOC(=O)CCc1c(/C=C2\C(=O)Nc3ccc(NS(=O)(=O)c4ccccc4)cc32)[nH]c2c1C(=O)CCC2 | IC50 (HCT-116 [3]): 1020 nM; inhibition [16]: 31%
< 10% | < 10% | 56% | 4% | < 10% | 6% | Active | 56% | 24% | 41% | -4% | -3% | < 1000 nM | 9% | < 10% | < 10% | CN(C)CCCc1c(/C=C2\C(=O)Nc3ccc(NS(=O)(=O)c4ccccc4)cc32)[nH]c2c1C(=O)CCC2 | Activity (HCT-116 [19]): Active; IC50 (Aurora kinase B): 235 nM; IC50 (Aurora kinase A): 2190 nM; IC50 [20]: < 1000 nM; IC50 (HeLa): 7800 nM; IC50 [21]: < 1000 nM; Activity (HCT-116 [22]): Active
